Experimental data of several laboratories.
Compare with care: the assays were run in different laboratories. pEC50, pIC50: −log10 of the molar value.
Read-out: cell growth or viability

The pEC50 of `C=CC(=O)NC1CCN(c2ncc3ncnc(Nc4ccc(Oc5ccc6c(c5)ncn6C)c(C)c4)c3n2)CC1` is reported as 7.96 (KNS-62).
The pIC50 of `CCN(CC)CCCC(C)Nc1ccnc2cc(Cl)ccc12` (centres unmarked) is reported as 4.36 (SH-SY5Y; resazurin).
For `COc1cc2c3c(n(CCCn4ccnc4)c(=O)c2cc1OC)-c1nc2c(cc1C3=O)OCO2`, the pIC50 was 6.77 (SK-N-MC; MTS; 72 h).
`C=C(F)C(=O)N1CCN(c2nc(OC[C@@H]3CCCN3C)nc3c2CCN(c2cccc4cccc(Cl)c24)C3)C[C@@H]1CC#N` has a pIC50 of 7.67 (Lu-99; ATP luminescence; 3D culture).
For `CC(C)(C)c1cnc(CSc2cnc(NC(=O)C3CCN(CCCCCCCCSc4cccc5c4CN(C4CCC(=O)NC4=O)C5=O)CC3)s2)o1` (centres unmarked), the viability was 22.4% (HuT78; trypan blue; 0.25 µM; 48 h).
With `Nc1ccc(/C=C/C(=O)N2CCc3c(oc4c(-c5ccc(F)cc5)cc(-c5ccc(C(=O)N6CCC(F)(F)CC6)nn5)cc34)C2)cn1` the pIC50 was 6.60 (Pan02; CCK-8; 72 h).
The pIC50 of `OC(c1cc(C(F)(F)F)nc2c(C(F)(F)F)cccc12)C1CCCCN1` (centres unmarked) is reported as 5.10 (SH-SY5Y; resazurin).
`C#Cc1nc(C2=C(C)C(O)CC2)cs1` (centres unmarked) gave a CC50 of 0.96 µM (HT-1080).
For `[H]/N=C(\N/C(=N/[H])Nc1ccc(Cl)cc1)NC(C)C`, the pIC50 was < 4.30 (SH-SY5Y; resazurin).
`CC(C)(C)c1cnc(CSc2cnc(NC(=O)C3CCN(CCCCCSc4cccc5c4CN(C4CCC(=O)NC4=O)C5=O)CC3)s2)o1` (centres unmarked) gave a viability of 9.46% (HuT78; trypan blue; 0.25 µM; 48 h).
For `COc1cc2c3c(n(CCCN4CCOCC4)c(=O)c2cc1OC)-c1nc2c(cc1C3=O)OCO2`, the pIC50 was 6.16 (SK-N-MC; MTS; 72 h).
With `O=C1C(O)=C([C@H]2CC[C@H](c3ccc(Cl)cc3)CC2)C(=O)c2ccccc21` the pIC50 was < 4.30 (SH-SY5Y; resazurin).
With `Nc1ccc(/C=C/C(=O)N2CCc3c(oc4c(-c5ccc(F)cc5)cc(-c5ccc(C(=O)N6C[C@@H]7[C@H](C6)C7(F)F)nn5)cc34)C2)cn1` the pIC50 was 6.52 (Pan02; CCK-8; 72 h).
The pIC50 of `CC(C)c1ccccc1[C@@H]1CCCN1C1CC2(CCN(c3ccc(C(=O)NS(=O)(=O)c4ccc(NC[C@H]5CC[C@](C)(O)CC5)c([N+](=O)[O-])c4)c(Oc4cnc5[nH]ccc5c4)c3)CC2)C1` is reported as 5.13 (MM.1R; ATP luminescence; 48 h).
